An excerpt weighted towards active compounds, which were near 6.7% of everything screened.
PREPL inhibitor: inhibitors of human prolyl oligopeptidase-like enzyme PREPL; 320,000 tested, 0.68% active; recombinant PREPL, fluorescence polarization activity-based probe; inhibition, % at 5.96 µM; Q4J6C6; AID 2751; in the data active means inhibition above about 43%
Target sequence (Q4J6C6 whole entry, looked up): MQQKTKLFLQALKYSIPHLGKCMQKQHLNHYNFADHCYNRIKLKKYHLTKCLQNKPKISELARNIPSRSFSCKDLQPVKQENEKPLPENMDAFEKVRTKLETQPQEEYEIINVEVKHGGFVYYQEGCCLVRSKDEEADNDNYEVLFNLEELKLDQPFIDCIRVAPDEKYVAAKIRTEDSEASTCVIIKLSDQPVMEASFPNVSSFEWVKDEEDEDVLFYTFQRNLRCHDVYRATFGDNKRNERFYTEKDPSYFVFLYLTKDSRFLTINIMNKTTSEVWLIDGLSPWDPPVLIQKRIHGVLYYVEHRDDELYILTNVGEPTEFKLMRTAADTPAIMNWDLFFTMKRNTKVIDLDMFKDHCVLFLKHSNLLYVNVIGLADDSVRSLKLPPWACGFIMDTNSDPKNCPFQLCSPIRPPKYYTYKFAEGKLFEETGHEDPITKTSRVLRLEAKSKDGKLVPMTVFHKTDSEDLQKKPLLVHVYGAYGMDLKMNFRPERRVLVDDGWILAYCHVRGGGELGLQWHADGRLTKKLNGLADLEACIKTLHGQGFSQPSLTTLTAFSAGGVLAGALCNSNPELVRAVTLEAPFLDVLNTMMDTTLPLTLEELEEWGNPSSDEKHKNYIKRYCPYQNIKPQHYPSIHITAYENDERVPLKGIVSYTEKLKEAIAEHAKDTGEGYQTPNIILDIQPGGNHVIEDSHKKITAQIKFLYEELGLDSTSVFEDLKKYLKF
Beta cell apopt: beta cell apoptosis inhibition; INS-1E cytokine-induced death, ATP luminescence, 48 h; percent of positive-control rescue, neutral wells zero; protection from apoptosis, % (no concentration beside the values); 300,000 tested, 0.8% active;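 active means Every replicate reaches about 75%, or at least half do and their mean reaches it too, limit read from the data; inconclusive means At least half of replicates reach the limit but their mean does not; inactive means Under half of replicates reach the limit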;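 further: higher means more ATP so stronger rescue from cytokine killing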
T cruzi repl: T. cruzi replication inhibition | 300,000 tested, 1.4% active | T. cruzi beta-gal in NIH3T3, luminescence, 90 h | AID 1885 | inhibition, % (concentration not given with the values);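 active means mean inhibition across valid replicates above about 55%, limit read from the data; inconclusive means mean below that limit but half or more replicates reach it; inactive means mean below it, under half of replicates reach it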;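 further: signal also drops with host cell toxicity which is not excluded here; higher percent means less beta-gal luminescence so fewer parasites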
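System: mouse NIH/3T3 fibroblasts infected with β-gal-expressing T. cruzi Tulahuen C4 / Input: NIH/3T3 cells, 5,000 per well / Buffer or medium: Low-serum DMEM with 2% FBS / Probe or stimulus: 5000 reporter trypomastigotes per well / Schedule: ≥90 h infection period, 3 h prior cell attachment / Measured by: GalScreen luminescence, 60 min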
CHOP inh: inhibitors of CHOP induction in ER stress response | CHO-K1 CHOP-promoter luciferase, tunicamycin-induced, 15-18 h | inhibition, % at 10 µM | 220,000 tested, 3.8% active;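 active means compounds that reduced the stress-induced luciferase reporter signal by more than about 70% of percent inhibition, limit read from the data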
CSC inhib: cancer stem cell inhibition; cancer stem cell-like cells viability, luminescence; inhibition, % at 7.5 µM; 300,000 tested, 1.1% active; AID 2717; in the data active means inhibition above about 75%; inconclusive means no clear call, values can overlap the other calls; tested in HMLE shEcad cells
NR3A LBD binder: modulates the human NR3A ligand-binding domain. NR3A LBD differential scanning fluorimetry, Tm shift; 0% = protein alone, 100% = glycine-bound protein. Tm shift relative to glycine control, % at 25 µM. 340,000 tested, 2.5% active;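 active means melting temperature shift of at least 10% of the positive control shift, at one fixed dose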
Each line names hits and unclear results; the compound was inactive in the other large screens.

C=CCC(CC=C)(NC(=O)c1ccccc1C)c1ccccc1	none (no result: Beta cell apopt)
Cn1c(N)c(C(=O)COc2ccc(Cl)cc2Cl)c(=O)n(C)c1=O	none
Cn1cnc2c1c(=O)n(Cc1cccc(Cl)c1)c(=O)n2C	none (no result: CHOP inh)
CCS(=O)(=O)c1ccc2oc(Nc3ccc(C(C)(C)C)cc3)nc2c1	CHOP inh 71.6
CC1CC=C(O)C12OCC(C)(C)CO2 (centres undefined)	none (no result: PREPL inhibitor, Beta cell apopt, T cruzi repl, CHOP inh, CSC inhib)
NC(=O)CC(NC(=O)Cc1cccc2ccccc12)c1ccc(NC2CCCC2)c([N+](=O)[O-])c1 (centres undefined)	none (no result: PREPL inhibitor, Beta cell apopt, T cruzi repl, CHOP inh, CSC inhib)
Oc1c(Cl)cc(Cl)cc1/C=C/c1ccc2cccc(O)c2n1	NR3A LBD binder 25
Cc1ccc(NC(=O)/C=C/c2ccc3c(c2)OCO3)nc1	CSC inhib 109.6
O=[N+]([O-])c1ccc(Nc2ccccc2)nc1	NR3A LBD binder 12
CCCn1c(SCC(=O)Nc2ccc(S(=O)(=O)N(C)C)cc2)n[nH]c1=O	none
C#Cc1ccc([C@@H]2C=C(C(=O)OCC=C)O[C@H](OCc3ccc(CO)cc3)C2)cc1	none
CCc1ccc2c(c1)C(c1ccc(N3CCOCC3)cc1)=NNC(c1ccncc1)=N2	T cruzi repl 58.6
O=C(Nc1cccnc1)c1ccccc1NS(=O)(=O)c1ccc(F)cc1	none
Cc1ncoc1C(=O)N1CCCC(C(=O)c2ccc(-c3ccccc3)cc2)C1 (centres undefined)	none
O=P(CCCO)(Cc1ccccc1)Cc1ccccc1	none (no result: CHOP inh)
C=CCc1cc(OC)ccc1OCCCCn1cncn1	none (no result: Beta cell apopt, CHOP inh)
COC1=CC(=O)[C@@]2([C@@H]1O)[C@@H](Cl)C[C@]13C(OC)=C(OC)C(=O)C[C@]21CCN3C	none (no result: T cruzi repl, CHOP inh, CSC inhib)
COc1ccc(CCN(C(=O)C(F)(F)F)C(C(=O)NC2CCCC2)c2cccs2)cc1 (centres undefined)	CHOP inh 80
Fc1ccc(-c2ccnc3nc(N4CCOCC4)nn23)cc1	none
Cc1cc(C)cc(NC(=O)c2cccn2-c2ncc(C(F)(F)F)cc2Cl)c1	CHOP inh 73.8 (no result: CSC inhib)
Cc1ccc(S(=O)(=O)Nc2ccc3nc(N)sc3c2)cc1	none
COC(=O)C(C(=O)OC)[C@@H]1C=C[C@H](C[N+](=O)[O-])N(C(C)=O)C1	none (no result: PREPL inhibitor, Beta cell apopt, T cruzi repl, CHOP inh, CSC inhib)
COc1ccccc1NC(=O)Nc1nc(CC(=O)NCc2ccc(F)cc2)cs1	none (no result: CHOP inh)
CCOC(=O)N1CCN(C(=O)COC(=O)C2CCN(S(=O)(=O)c3ccc(C)c(C)c3)CC2)CC1	none (no result: CHOP inh)
COc1ccccc1NC(=S)NCCc1c[nH]c2ccccc12	none
O=C(Nc1ccccc1)Nc1nnc(CSCc2ccccc2Cl)s1	CHOP inh 90.2, NR3A LBD binder 30.3 (no result: CSC inhib)
CCOc1ccc(OCCC(=O)OCC(=O)N2CCN(S(=O)(=O)c3ccc(Cl)cc3)CC2)cc1	none (no result: CHOP inh)
O=C(c1ccccc1)c1ccc2nc(-c3ccc(NC(=O)c4ccccc4F)cc3)[nH]c2c1	NR3A LBD binder 18
CCOc1ccc(S(=O)(=O)N(C(=O)c2ccco2)c2cc3sc(=O)oc3c3ccccc23)cc1	Beta cell apopt 98.9
Cc1cccc(-n2c(O)c(C=NC3CCS(=O)(=O)C3)c3ccccc3c2=O)c1C (centres undefined)	none
Cc1nc(C2CCC3C4CCC5=CC(=O)CC[C@]5(C)C4CC[C@]23C)cs1 (some centres undefined)	Beta cell apopt 101.3, CHOP inh 75.9, CSC inhib 86.2 (no result: NR3A LBD binder)
CN(C)S(=O)(=O)c1ccc2nc(NC(=O)c3cccnc3)sc2c1	none
COc1c(Cl)cc(Cl)cc1C(=O)Nc1ccc(NC(=O)c2cccs2)cc1	T cruzi repl 58, NR3A LBD binder 214 (no result: Beta cell apopt, CSC inhib)
Cc1ccc2[nH]c(=O)c3cc(C(=O)N(C)C4CCCCC4)sc3c2c1	none (no result: CHOP inh)
CC(=O)c1cn(CCOc2cc(C)ccc2C)c2ccccc12	Beta cell apopt 88.9 (no result: CHOP inh)
CCCC(=O)OCCNc1cc(Sc2nccn2C)c2nonc2c1[N+](=O)[O-]	T cruzi repl 60.8, CHOP inh 108.4
C/C=C/Cn1c(SCc2ccc(C)cc2)nc2c1c(=O)[nH]c(=O)n2C	CHOP inh 94 (no result: Beta cell apopt)
O=C(Nc1cc(Oc2ccccc2)cc([N+](=O)[O-])c1)C12CC3CC(C1)CC(n1cnc(Cl)n1)(C3)C2	T cruzi repl 62 (no result: Beta cell apopt)
COc1ccc(-c2c[n+](CC(=O)N3c4ccccc4Sc4ccccc43)c3n2CCC3)cc1	T cruzi repl 57.1
COc1ccccc1NC(=O)c1cnc(SCC(=O)NCC2CCCO2)n(C)c1=O (centres undefined)	none (no result: Beta cell apopt, CHOP inh)
CCCCc1ccc(NC(=S)NCc2cccs2)cc1	T cruzi repl 69.5, CHOP inh 85.2, NR3A LBD binder 11.2
COc1ccc(C(=O)NCCc2nnc3ccc(SCC(=O)N4CCCC4)nn23)cc1	none (no result: Beta cell apopt, CHOP inh)
CCOC(=O)C1(Cc2ccc(Cl)cc2)CCN(C(=O)c2sc(C)nc2C)CC1	none
CCOC(=O)N1CCN(C2=C(NS(=O)(=O)c3ccc(NC(C)=O)cc3)C(=O)c3ccccc3C2=O)CC1	none (no result: CHOP inh)
CC(C)N1CCc2c(sc(NC(=O)c3ccc4ccccc4c3)c2C(N)=O)C1	CSC inhib 78.6 (no result: CHOP inh)
OC[C@H]1OC(O)[C@H](O)[C@@H]1O (some centres undefined)	none (no result: T cruzi repl, CHOP inh)
C/C(=N\OCc1ccc(C#N)cc1)c1ccccc1	none (no result: Beta cell apopt)
COC(=O)c1cnc(SCc2ccc(Cl)cc2)n1C	CHOP inh 75.3
CC(=O)Nn1c(COc2ccccc2C)nc2ccccc2c1=O	none
CCCc1nc2ccccc2c(=O)n1/N=C/c1ccccc1O	Beta cell apopt 97
CC12CCC(C/C1=N\N=C1\NC(=O)/C(=C\c3cccc(Br)c3)S1)C2(C)C (centres undefined)	CSC inhib 105
O=S(=O)(c1ccc(=S)[nH]c1)N1CCCC1	none (no result: T cruzi repl, CHOP inh)
Cc1ccc(S(=O)(=O)c2nc(Nc3ccccc3)sc2Cl)cc1	CHOP inh 73 (no result: PREPL inhibitor, Beta cell apopt, CSC inhib)
Clc1ccccc1OCCCOc1cccc2cccnc12	none (no result: CHOP inh)
Fc1ccccc1Cc1noc(CN2CCN(C/C=C/c3ccccc3)CC2)n1	T cruzi repl 67
CN1CCN(/C=N/c2sc3c(c2C#N)CCCCC3)CC1	T cruzi repl 57.7
CCN1CCN(C2=C(NS(=O)(=O)c3ccc(NC(C)=O)cc3)C(=O)c3ccccc3C2=O)CC1	NR3A LBD binder 15 (no result: CHOP inh)
Cc1ccc(S(=O)(=O)N2CCN(C(=O)CN3C(=O)c4ccccc4C3=O)CC2)c(C)c1	none (no result: T cruzi repl, CHOP inh)
Cc1ccc(CN(C(=O)c2ccc([N+](=O)[O-])cc2)C2CCS(=O)(=O)C2)o1 (centres undefined)	none (no result: CHOP inh)
COc1cc2c(CCNC(C)=O)c[nH]c2cc1Cl	none (no result: T cruzi repl)
CCC(=O)c1ccc(N2CCN(C(=O)c3ccc(F)cc3)CC2)c(F)c1	none

Bioassay records from PubChem BioAssay.
